Test results: ChEMBL document CHEMBL1240350, “In vitro activity of CEM-101 against Streptococcus pneumoniae and Streptococcus pyogenes with defined macrolide resistance mechanisms” (Antimicrob Agents Chemother, 2010)
Converted amounts (≈) assume the structure as drawn.

Tests used:
[1] = system: Streptococcus pneumoniae; test: Antibacterial activity against penicillin-intermediate Streptococcus pneumoniae after overnight incubation by agar dilution method; assay type: functional
Summary of the method: (§1)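 Agar dilution on Mueller-Hinton agar supplemented with 5% sheep blood, inoculum 10^4 CFU/spot, read after overnight incubation at 35°C in ambient air. Clinical isolates with defined genotypes; S. pneumoniae ATCC 49619 quality control strain included in each run. MIC50/MIC90 are MICs inhibiting 50% and 90% of isolates.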

[2] = system: Streptococcus pneumoniae; test: Antibacterial activity against Streptococcus pneumoniae harboring erm(B) gene after overnight incubation by agar dilution method; assay type: functional
Summary of the method: (§2)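 Clinical isolates collected 1998–2008, with macrolide-resistance genes confirmed by PCR. MICs by agar dilution on Mueller-Hinton agar with 5% sheep blood. Inoculum 10^4 CFU/spot, incubated overnight at 35°C in ambient air. S. pneumoniae ATCC 49619 was the quality-control strain in every run.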

[3] = system: Streptococcus pneumoniae; test: Antibacterial activity against quinolone-susceptible Streptococcus pneumoniae after overnight incubation by agar dilution method; assay type: functional
Summary of the method: (§3)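 Agar dilution on Mueller-Hinton agar supplemented with 5% sheep blood. Inoculum 10^4 CFU/spot, incubated overnight at 35°C in ambient air. Test strains were clinical pneumococcal isolates. S. pneumoniae ATCC 49619 was included as the quality control strain in each run. MIC range, MIC50 and MIC90 were reported for each susceptibility category.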

[4] = system: Streptococcus pneumoniae; test: Antibacterial activity against quinolone-resistant Streptococcus pneumoniae after overnight incubation by agar dilution method; assay type: functional; summary of the method: as §3
[5] = system: Streptococcus pneumoniae; test: Antibacterial activity against macrolide-resistant Streptococcus pneumoniae harboring mef(A) gene after overnight incubation by agar dilution method; assay type: functional
Summary of the method: (§4)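 Agar dilution MICs on Mueller-Hinton agar with 5% sheep blood. Inoculum 10^4 CFU/spot, incubated overnight at 35°C in ambient air. Clinical S. pneumoniae or group A streptococcal isolates; resistance genotypes (erm(B), erm(A), mef(A)/mef(E)) were assigned by PCR. S. pneumoniae ATCC 49619 served as QC strain in each run. Range, MIC50 and MIC90 reported per phenotype group.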

[6] = system: Streptococcus pneumoniae; test: Antibacterial activity against macrolide-resistant Streptococcus pneumoniae harboring erm(B) and mef(A) gene after overnight incubation by agar dilution method; assay type: functional; summary of the method: as §4
[7] = system: Streptococcus pneumoniae; test: Antibacterial activity against macrolide-resistant Streptococcus pneumoniae harboring mutation in L4 ribosomal protein after overnight incubation by agar dilution method; assay type: functional; summary of the method: as §4
[8] = system: Streptococcus pyogenes; test: Antibacterial activity against macrolide-susceptible Streptococcus pyogenes after overnight incubation by agar dilution method; assay type: functional; summary of the method: as §1
[9] = system: Streptococcus pyogenes; test: Antibacterial activity against Streptococcus pyogenes harboring erm(A) gene after overnight incubation by agar dilution method; assay type: functional; summary of the method: as §2
[10] = system: Streptococcus pyogenes; test: Antibacterial activity against Streptococcus pyogenes harboring mutation in L4 ribosomal protein after overnight incubation by agar dilution method; assay type: functional; summary of the method: as §2
[11] = system: Streptococcus pyogenes; test: Antibacterial activity against macrolide-resistant Streptococcus pyogenes harboring mef(A) gene after overnight incubation by agar dilution method; assay type: functional; summary of the method: as §4
[12] = system: Streptococcus pyogenes; test: Antibacterial activity against macrolide-resistant Streptococcus pyogenes harboring erm(A) gene after overnight incubation by agar dilution method; assay type: functional; summary of the method: as §4
[13] = system: Streptococcus pneumoniae; test: Antibacterial activity against macrolide-susceptible Streptococcus pneumoniae 1077 after overnight incubation by agar dilution method; assay type: functional
[14] = system: Streptococcus pneumoniae; test: Antibacterial activity against macrolide-susceptible Streptococcus pneumoniae 1077 after 49 passages and 10 compound-free subculturing by retest method; assay type: functional
[15] = system: Streptococcus pneumoniae; test: Antibacterial activity against macrolide-resistant Streptococcus pneumoniae 1076 harboring erm(B) and mef(A) gene after 14 passages and 10 compound-free subculturing by retest method; assay type: functional
Summary of the method: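 Multistep selection by daily serial passage in subinhibitory drug concentrations. Medium was cation-adjusted Mueller-Hinton broth plus 5% lysed horse blood. Each day the next inoculum came from the tube 1–2 dilutions below the MIC whose turbidity matched the growth control, for up to 50 days. Clone MICs by CLSI macrodilution; identity to the parent confirmed by SmaI PFGE.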

[16] = system: Streptococcus pneumoniae; test: Antibacterial activity against macrolide-resistant Streptococcus pneumoniae 2686 harboring mutation in L4 ribosomal protein after 14 passages and 10 compound-free subculturing by retest method; assay type: functional
[17] = system: Streptococcus pneumoniae; test: Antibacterial activity against macrolide-resistant Streptococcus pneumoniae 2686 harboring mutation in L4 ribosomal protein after 25 passages and 10 compound-free subculturing by retest method; assay type: functional
[18] = system: Streptococcus pneumoniae; test: Antibacterial activity against macrolide-susceptible Streptococcus pneumoniae 7127 harboring S20N mutation in L4 ribosomal protein and A105V mutation in L22 ribosomal protein after 15 passages and 10 compound-free subculturing by retest method; assay type: functional
[19] = system: Streptococcus pneumoniae; test: Antibacterial activity against macrolide-susceptible Streptococcus pneumoniae 7127 harboring S20N mutation in L4 ribosomal protein and A105V mutation in L22 ribosomal protein after 43 passages and 10 compound-free subculturing by retest method; assay type: functional
[20] = system: Streptococcus pneumoniae; test: Antibacterial activity against macrolide-resistant Streptococcus pneumoniae 3009 harboring mutation in 23S rRNA after 20 passages and 10 compound-free subculturing by retest method; assay type: functional
[21] = system: Streptococcus pneumoniae; test: Antibacterial activity against macrolide-resistant Streptococcus pneumoniae 1076 harboring erm(B) and mef(A) gene after overnight incubation by agar dilution method; assay type: functional
[22] = system: Streptococcus pneumoniae; test: Antibacterial activity against macrolide-resistant Streptococcus pneumoniae 1635 harboring erm(A) gene after overnight incubation by agar dilution method; assay type: functional
[23] = system: Streptococcus pneumoniae; test: Antibacterial activity against macrolide-resistant Streptococcus pneumoniae 3009 harboring mutation in 23S rRNA after overnight incubation by agar dilution method; assay type: functional
[24] = system: Streptococcus pyogenes; test: Antibacterial activity against macrolide-susceptible Streptococcus pyogenes 2132 after 28 passages and 10 compound-free subculturing by retest method
[25] = system: Streptococcus pyogenes; test: Antibacterial activity against macrolide-resistant Streptococcus pyogenes 2368 harboring erm(B) gene after overnight incubation by agar dilution method
[26] = system: Streptococcus pyogenes; test: Antibacterial activity against macrolide-resistant Streptococcus pyogenes 2094 harboring erm(A) gene after overnight incubation by agar dilution method
[27] = system: Streptococcus pyogenes; test: Antibacterial activity against macrolide-susceptible Streptococcus pyogenes 2132 after 50 passages following overnight incubation by agar dilution method
[28] = system: Streptococcus pyogenes; test: Antibacterial activity against macrolide-resistant Streptococcus pyogenes 2368 harboring erm(B) gene after 6 passages and 10 compound-free subculturing by retest method
[29] = system: Streptococcus pyogenes; test: Antibacterial activity against macrolide-resistant Streptococcus pyogenes 2011 harboring mef(A) gene after 50 passages following overnight incubation by agar dilution method
[30] = system: Streptococcus pyogenes; test: Antibacterial activity against macrolide-resistant Streptococcus pyogenes 237 harboring mutation in L4 ribosomal protein after 20 passages and 10 compound-free subculturing by retest method
[31] = system: Streptococcus pyogenes; test: Antibacterial activity against macrolide-resistant Streptococcus pyogenes 237 harboring mutation in L4 ribosomal protein after 43 passages and 10 compound-free subculturing by retest method
[32] = system: Streptococcus pyogenes; test: Antibacterial activity against macrolide-resistant Streptococcus pyogenes 237 harboring mutation in L4 ribosomal protein after 50 passages following overnight incubation by agar dilution method

CC[C@H]1OC(=O)[C@H](C)C(=O)[C@H](C)[C@@H](O[C@@H]2O[C@H](C)C[C@H](N(C)C)[C@H]2O)[C@](C)(OC)C[C@@H](C)C(=O)[C@H](C)[C@H]2N(CCCCn3cnc(-c4cccnc4)c3)C(=O)O[C@]12C [TELITHROMYCIN]
MIC50 [1]: 0.06 µg/mL (≈ 0.0739 µM) | MIC90 [1]: 0.5 µg/mL (≈ 0.616 µM) | MIC50 [2]: 0.06 µg/mL (≈ 0.0739 µM) | MIC90 [2]: 1 µg/mL (≈ 1.23 µM) | MIC50 [3]: 0.125 µg/mL (≈ 0.154 µM) | MIC90 [3]: 0.5 µg/mL (≈ 0.616 µM) | MIC50 [4]: 0.03 µg/mL (≈ 0.0369 µM) | MIC90 [4]: 0.125 µg/mL (≈ 0.154 µM) | MIC50 [5]: 0.125 µg/mL (≈ 0.154 µM) | MIC90 [5]: 0.25 µg/mL (≈ 0.308 µM) | MIC50 [6]: 0.5 µg/mL (≈ 0.616 µM) | MIC90 [6]: 1 µg/mL (≈ 1.23 µM) | MIC50 [7]: 0.125 µg/mL (≈ 0.154 µM) | MIC90 [7]: 0.25 µg/mL (≈ 0.308 µM) | MIC50 [8]: 0.06 µg/mL (≈ 0.0739 µM) | MIC90 [8]: 0.06 µg/mL (≈ 0.0739 µM) | MIC50 [9]: 0.06 µg/mL (≈ 0.0739 µM) | MIC90 [9]: 0.125 µg/mL (≈ 0.154 µM) | MIC [10]: 0.06 µg/mL (≈ 0.0739 µM) | MIC50 [11]: 0.5 µg/mL (≈ 0.616 µM) | MIC90 [11]: 1 µg/mL (≈ 1.23 µM) | MIC50 [12]: 0.06 µg/mL (≈ 0.0739 µM) | MIC90 [12]: 0.125 µg/mL (≈ 0.154 µM) | MIC [13]: 0.004 µg/mL (≈ 0.00493 µM) | MIC [14]: 0.06 µg/mL (≈ 0.0739 µM) | MIC [15]: > 64 µg/mL | MIC [16]: 0.06 µg/mL (≈ 0.0739 µM) | MIC [17]: 0.5 µg/mL (≈ 0.616 µM) | MIC [18]: 0.008 µg/mL (≈ 0.00985 µM) | MIC [19]: 0.008 µg/mL (≈ 0.00985 µM) | MIC [20]: 0.06 µg/mL (≈ 0.0739 µM) | MIC [21]: 0.5 µg/mL (≈ 0.616 µM) | MIC [22]: 0.004 µg/mL (≈ 0.00493 µM) | MIC [23]: 0.016 µg/mL (≈ 0.0197 µM) | MIC [24]: 0.03 µg/mL (≈ 0.0369 µM) | MIC [25]: 8 µg/mL (≈ 9.85 µM) | MIC [26]: 0.03 µg/mL (≈ 0.0369 µM) | MIC [27]: 0.03 µg/mL (≈ 0.0369 µM) | MIC [28]: > 64 µg/mL | MIC [29]: 1 µg/mL (≈ 1.23 µM) | MIC [30]: 1 µg/mL (≈ 1.23 µM) | MIC [31]: 0.06 µg/mL (≈ 0.0739 µM) | MIC [32]: 0.125 µg/mL (≈ 0.154 µM)
